In experiment [1] the test system is Crk SH2. The experiment in a line: FP competition assay: unlabeled peptides vs FAM-DVpYDVPP. In kind it is binding, mouse Crk protein 1 – 118 identical to human CRK protein. The conditions noted are these: 4 nM FAM-labeled phosphorylated peptide, 150 nM Crk SH2, unlabeled competitor peptides; data not shown. The essentials:
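Polarization is read as mP values. For each unlabeled peptide, the concentration giving 50% displacement of the FAM probe is obtained by non-linear regression.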

Experiment [2] relates to Crk SH2. The experiment in a line: Differential scanning fluorimetry. It is filed as binding, mouse Crk protein 1 – 118 identical to human CRK protein. The conditions noted are these: 10 μM Crk SH2, 10X SYPRO Orange, peptides 0-300 μM, 50 mM HEPES, pH 7.5, 150 mM NaCl; 25 to 95°C at 0.2°C/s; Figure 6B. In outline: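 Before dye addition, Crk SH2 (10 μM final) is preincubated with peptides, dispensed from DMSO or buffer, for 30 min at room temperature. SYPRO Orange is then added and samples are melted. Tm is taken from the fluorescence curve or its first derivative as the half-unfolded point. ΔTm is the change in Tm on ligand binding. A DMSO series of 0–2% was also run.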

The subject of experiment [3] is Crk SH2. The experiment in a line: Fluorescence polarization. It is filed as mouse Crk protein 1 – 118 identical to human CRK protein. The conditions noted are these: direct binding; various concentrations of FAM-conjugated peptides titrated into 4 nM Crk SH2, 20 mM HEPES pH 7.5, 0.025% Triton X-100; 384-well, 480-nm excitation, 535-nm emission; repeated at least three times; Figure 6A. In general terms: Fluorescence polarisation rises when a labelled molecule tumbles more slowly, as on binding a larger partner.

The subject of another experiment is Crk SH2 vs CrkL SH2. Briefly: Comparison of affinity of FAM-DVpYDVPP for Crk SH2 vs CrkL SH2. In kind it is binding, mouse. The conditions noted are these: comparison in words; assay and values not given.

“Also recorded” adds a separate entry of the source.

For DVFDVPP-OH, the “Competition of binding of Crk SH2 with FAM-DVpYDVPP” value (from here on “Competition of binding of Crk SH2”) in the experiment on Crk SH2 [1] is listed as “much less significantly”.

In the case of DVYDVPP, in the experiment on Crk SH2 [1], the “Competition of binding of Crk SH2” value is recorded as “much less significantly”. The “Shift of thermal unfolding curve / Tm” value with Crk SH2 [2] is “no significant shift in Tm was observed; also recorded: no significant binding”.

For the substance DVpYDVPP-OH, the “Competition of binding of Crk SH2” value with Crk SH2 [1] was “effectively competed out”. Moreover, the “Shift of thermal unfolding curve / Tm” value in the experiment on Crk SH2 [2] is “shift to the right; also recorded: unfolding curves shifted”.

Take FAM-DVYDVPP: in the experiment on Crk SH2 [3], the “Increase in FP / polarization (mP)” value is reported as “no significant increase in FP is observed; also recorded: No polarization is detected”.

On to FAM-DVpYDVPP, for which the “Increase in FP / polarization (mP)” value with Crk SH2 [3] is reported as “a significant increase in FP is measured”. For the same substance, the “Relative affinity, Crk SH2 vs CrkL SH2” value in the experiment on Crk SH2 vs CrkL SH2 is given as “Crk SH2 showed a higher affinity”.

The values above are taken from paper PMC11542726 (Methods in enzymology, 2024).
